In ChEMBL document CHEMBL5696442, “Discovery of type II inhibitors of TGFβ-activated kinase 1 (TAK1) and mitogen-activated protein kinase kinase kinase kinase 2 (MAP4K2)” (J Med Chem, 2015):

Tests used:
[1] = target: Phosphatidylinositol 4-kinase beta (Homo sapiens) (UniProt Q9UBF8); assay: Inhibition of PI4KB ATP labeling site harbouring VPHTQAVVLNSKDK in human A-375 cells at 0.5 uM by KiNativ Profiling analysis relative to control; assay type: cell-based
[2] = target: Tyrosine-protein kinase Fer (Homo sapiens, UniProt P16591); assay: Inhibition of FER Lys1 labeling site harbouring TSVAVKTCKEDLPQELKin human A-375 cells at 5 uM by KiNativ Profiling analysis relative to control; assay type: cell-based
Sequence of Tyrosine-protein kinase Fer (P16591 whole entry, looked up): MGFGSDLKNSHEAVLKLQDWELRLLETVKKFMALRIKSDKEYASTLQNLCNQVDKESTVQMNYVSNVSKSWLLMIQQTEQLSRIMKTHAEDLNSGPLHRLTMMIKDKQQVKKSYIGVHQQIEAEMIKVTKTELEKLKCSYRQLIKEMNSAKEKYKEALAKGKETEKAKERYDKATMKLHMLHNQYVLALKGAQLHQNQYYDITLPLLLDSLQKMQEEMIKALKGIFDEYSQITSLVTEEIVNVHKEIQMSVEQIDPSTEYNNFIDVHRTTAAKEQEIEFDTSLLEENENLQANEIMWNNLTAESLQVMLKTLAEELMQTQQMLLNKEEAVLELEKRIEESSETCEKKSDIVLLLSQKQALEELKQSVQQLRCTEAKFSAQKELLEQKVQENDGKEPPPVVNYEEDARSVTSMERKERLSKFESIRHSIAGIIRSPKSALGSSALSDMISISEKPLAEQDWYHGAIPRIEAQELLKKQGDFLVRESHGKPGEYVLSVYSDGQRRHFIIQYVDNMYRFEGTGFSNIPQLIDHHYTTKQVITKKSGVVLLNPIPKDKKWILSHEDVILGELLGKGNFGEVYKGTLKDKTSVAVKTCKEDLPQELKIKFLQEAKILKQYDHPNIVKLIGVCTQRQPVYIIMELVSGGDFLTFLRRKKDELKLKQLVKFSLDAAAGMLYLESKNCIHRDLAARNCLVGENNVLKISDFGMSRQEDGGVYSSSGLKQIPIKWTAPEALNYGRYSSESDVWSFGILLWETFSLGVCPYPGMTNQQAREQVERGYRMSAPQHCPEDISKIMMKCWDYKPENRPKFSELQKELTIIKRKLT

[3] = target: Tyrosine-protein kinase Fyn (Homo sapiens) (UniProt P06241); assay: Inhibition of FYN ACT labeling site in human A-375 cells at 0.5 uM by KiNativ Profiling analysis relative to control; assay type: cell-based
Sequence of Tyrosine-protein kinase Fyn (Homo sapiens) (P06241 2-537 limits assumed): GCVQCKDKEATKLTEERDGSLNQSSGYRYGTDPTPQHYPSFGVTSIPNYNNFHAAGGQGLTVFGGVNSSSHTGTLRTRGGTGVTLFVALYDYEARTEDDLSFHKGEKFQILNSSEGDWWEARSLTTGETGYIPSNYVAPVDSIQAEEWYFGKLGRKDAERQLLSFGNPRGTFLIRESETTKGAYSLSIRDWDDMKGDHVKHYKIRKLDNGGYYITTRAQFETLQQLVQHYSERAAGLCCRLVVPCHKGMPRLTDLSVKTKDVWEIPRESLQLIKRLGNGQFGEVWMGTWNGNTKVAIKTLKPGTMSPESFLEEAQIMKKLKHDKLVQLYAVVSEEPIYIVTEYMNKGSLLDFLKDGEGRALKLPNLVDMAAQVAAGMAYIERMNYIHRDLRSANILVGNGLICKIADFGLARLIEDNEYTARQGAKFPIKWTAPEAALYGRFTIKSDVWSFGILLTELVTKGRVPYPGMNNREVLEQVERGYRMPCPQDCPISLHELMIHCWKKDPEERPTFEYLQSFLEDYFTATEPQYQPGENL

[4] = target: 3-phosphoinositide-dependent protein kinase 1 (Homo sapiens) (UniProt O15530); assay: Inhibition of PDK1 Protein Kinase Domain in human A-375 cells at 5 uM by KiNativ Profiling analysis relative to control
Sequence of 3-phosphoinositide-dependent protein kinase 1 (Homo sapiens) (O15530 whole entry, looked up, the tested form may be a part): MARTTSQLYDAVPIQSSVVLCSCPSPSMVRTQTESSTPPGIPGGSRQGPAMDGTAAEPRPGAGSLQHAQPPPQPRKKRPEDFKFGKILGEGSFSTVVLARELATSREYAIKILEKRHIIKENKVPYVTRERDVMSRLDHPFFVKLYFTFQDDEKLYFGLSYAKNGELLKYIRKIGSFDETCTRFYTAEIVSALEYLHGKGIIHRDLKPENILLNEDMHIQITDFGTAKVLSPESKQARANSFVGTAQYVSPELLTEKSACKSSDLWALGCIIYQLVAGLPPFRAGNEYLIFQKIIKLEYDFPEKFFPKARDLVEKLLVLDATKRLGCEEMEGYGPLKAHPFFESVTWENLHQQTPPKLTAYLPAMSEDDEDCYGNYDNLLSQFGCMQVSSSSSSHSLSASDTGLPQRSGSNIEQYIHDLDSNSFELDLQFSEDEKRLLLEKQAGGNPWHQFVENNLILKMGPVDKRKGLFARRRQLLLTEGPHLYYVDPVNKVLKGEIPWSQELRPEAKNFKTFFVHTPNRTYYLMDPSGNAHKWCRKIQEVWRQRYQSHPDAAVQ

[5] = target: Serine/threonine-protein kinase WNK2 (Homo sapiens) (UniProt Q9Y3S1); assay: Inhibition of Wnk2 ACT labeling site in human A-375 cells at 5 uM by KiNativ Profiling analysis relative to control; assay type: cell-based
Sequence of Serine/threonine-protein kinase WNK2 (Homo sapiens) (Q9Y3S1 whole entry): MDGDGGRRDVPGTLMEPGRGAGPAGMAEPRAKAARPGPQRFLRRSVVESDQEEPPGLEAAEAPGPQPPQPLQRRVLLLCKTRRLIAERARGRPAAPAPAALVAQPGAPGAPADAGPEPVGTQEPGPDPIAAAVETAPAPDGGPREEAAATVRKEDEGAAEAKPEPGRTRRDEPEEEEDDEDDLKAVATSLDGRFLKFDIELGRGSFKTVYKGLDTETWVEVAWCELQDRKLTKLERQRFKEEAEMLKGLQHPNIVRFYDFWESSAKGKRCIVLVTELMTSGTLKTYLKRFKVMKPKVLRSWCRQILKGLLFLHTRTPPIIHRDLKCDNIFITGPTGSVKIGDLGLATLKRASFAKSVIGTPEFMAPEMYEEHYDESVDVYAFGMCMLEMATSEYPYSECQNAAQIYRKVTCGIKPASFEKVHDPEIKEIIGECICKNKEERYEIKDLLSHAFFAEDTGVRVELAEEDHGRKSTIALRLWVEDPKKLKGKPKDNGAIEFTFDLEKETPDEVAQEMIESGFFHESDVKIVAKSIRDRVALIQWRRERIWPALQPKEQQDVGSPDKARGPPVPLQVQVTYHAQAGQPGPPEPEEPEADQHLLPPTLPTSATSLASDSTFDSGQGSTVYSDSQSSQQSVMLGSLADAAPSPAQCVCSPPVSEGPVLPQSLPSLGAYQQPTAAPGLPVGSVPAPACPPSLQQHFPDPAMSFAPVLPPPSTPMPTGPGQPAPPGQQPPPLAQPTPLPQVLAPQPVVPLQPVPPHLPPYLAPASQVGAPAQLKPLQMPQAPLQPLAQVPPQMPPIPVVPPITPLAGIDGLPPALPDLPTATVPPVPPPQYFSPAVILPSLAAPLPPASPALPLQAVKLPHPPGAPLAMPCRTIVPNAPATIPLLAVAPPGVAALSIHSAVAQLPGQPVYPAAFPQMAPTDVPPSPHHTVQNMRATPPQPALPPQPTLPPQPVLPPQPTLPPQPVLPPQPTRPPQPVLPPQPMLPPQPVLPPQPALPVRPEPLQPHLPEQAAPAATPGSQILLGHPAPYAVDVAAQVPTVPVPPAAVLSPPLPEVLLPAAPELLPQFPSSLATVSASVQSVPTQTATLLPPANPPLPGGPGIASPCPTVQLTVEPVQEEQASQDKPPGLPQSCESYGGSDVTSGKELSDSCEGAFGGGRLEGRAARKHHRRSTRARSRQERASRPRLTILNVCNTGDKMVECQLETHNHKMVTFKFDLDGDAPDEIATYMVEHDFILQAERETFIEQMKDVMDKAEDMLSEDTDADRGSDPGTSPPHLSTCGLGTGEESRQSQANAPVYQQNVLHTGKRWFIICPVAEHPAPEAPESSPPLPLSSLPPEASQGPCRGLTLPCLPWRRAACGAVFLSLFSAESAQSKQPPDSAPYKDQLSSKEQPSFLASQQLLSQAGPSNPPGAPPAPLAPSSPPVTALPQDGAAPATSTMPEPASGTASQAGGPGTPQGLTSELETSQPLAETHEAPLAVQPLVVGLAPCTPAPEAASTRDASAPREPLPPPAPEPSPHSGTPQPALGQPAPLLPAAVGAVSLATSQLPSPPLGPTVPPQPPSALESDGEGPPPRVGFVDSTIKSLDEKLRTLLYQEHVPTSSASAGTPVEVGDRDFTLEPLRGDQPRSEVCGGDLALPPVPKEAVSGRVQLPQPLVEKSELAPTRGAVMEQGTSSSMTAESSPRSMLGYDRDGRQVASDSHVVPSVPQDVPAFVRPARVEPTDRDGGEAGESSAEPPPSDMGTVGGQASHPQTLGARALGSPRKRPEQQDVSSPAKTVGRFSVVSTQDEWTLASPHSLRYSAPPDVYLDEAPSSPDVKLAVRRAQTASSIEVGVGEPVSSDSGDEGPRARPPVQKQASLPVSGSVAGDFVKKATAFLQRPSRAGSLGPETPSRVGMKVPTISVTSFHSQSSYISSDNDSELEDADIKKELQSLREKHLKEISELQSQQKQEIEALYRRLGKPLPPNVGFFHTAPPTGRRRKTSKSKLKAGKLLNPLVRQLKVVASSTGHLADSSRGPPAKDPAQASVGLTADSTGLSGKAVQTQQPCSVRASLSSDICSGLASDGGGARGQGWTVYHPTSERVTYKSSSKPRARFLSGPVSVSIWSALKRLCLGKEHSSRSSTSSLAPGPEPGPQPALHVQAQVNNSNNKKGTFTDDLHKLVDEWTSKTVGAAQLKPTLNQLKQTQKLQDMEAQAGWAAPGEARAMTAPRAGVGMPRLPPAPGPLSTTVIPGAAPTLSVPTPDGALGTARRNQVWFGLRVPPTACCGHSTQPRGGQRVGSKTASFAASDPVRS

[6] = target: Serine/threonine-protein kinase MRCK beta (Homo sapiens) (UniProt Q9Y5S2); assay: Inhibition of MRCKb in human A-375 cells at 0.5 uM by KiNativ Profiling analysis relative to control; assay type: cell-based
[7] = target: Cyclin-dependent kinase 18 (Homo sapiens) (UniProt Q07002); assay: Inhibition of PCTAIRE3 Lys1 labeling site harbouringSKLTENLVALKEIR in human A-375 cells at 5 uM by KiNativ Profiling analysis relative to control; assay type: cell-based
Method in brief: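 Live A375 melanoma cells were treated with compound at 5 or 0.5 μM, then lysed. Lysates were labeled with a lysine-reactive ATP or ADP-biotin probe. Read-out was the compound's protection of kinase labeling sites from probe labeling (KiNativ).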

[8] = target: Cyclin-dependent kinase 2 (Homo sapiens) (UniProt P24941); assay: Inhibition of CDK2 Lys1 labeling site in human A-375 cells at 0.05 uM by KiNativ Profiling analysis relative to control; assay type: cell-based
[9] = target: T1, EKC/KEOPS complex subunit TP53RK (Homo sapiens) (UniProt Q96S44); assay: Inhibition of PRPK ATP Loop labeling site in human A-375 cells at 0.5 uM by KiNativ Profiling analysis relative to control; assay type: cell-based
T1 sequence (whole entry): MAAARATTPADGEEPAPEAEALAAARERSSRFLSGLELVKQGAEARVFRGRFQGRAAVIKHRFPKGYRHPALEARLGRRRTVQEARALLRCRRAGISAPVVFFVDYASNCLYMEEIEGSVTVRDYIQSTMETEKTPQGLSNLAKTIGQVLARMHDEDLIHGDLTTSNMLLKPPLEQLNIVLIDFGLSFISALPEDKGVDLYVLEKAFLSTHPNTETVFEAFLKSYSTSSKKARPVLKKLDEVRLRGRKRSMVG

[10] = target: T2, Kinase suppressor of Ras 2 (Homo sapiens) (UniProt Q6VAB6); assay: Inhibition of KSR2 ACT labeling site in human A-375 cells at 0.5 uM by KiNativ Profiling analysis relative to control; assay type: cell-based
T2 sequence (whole entry): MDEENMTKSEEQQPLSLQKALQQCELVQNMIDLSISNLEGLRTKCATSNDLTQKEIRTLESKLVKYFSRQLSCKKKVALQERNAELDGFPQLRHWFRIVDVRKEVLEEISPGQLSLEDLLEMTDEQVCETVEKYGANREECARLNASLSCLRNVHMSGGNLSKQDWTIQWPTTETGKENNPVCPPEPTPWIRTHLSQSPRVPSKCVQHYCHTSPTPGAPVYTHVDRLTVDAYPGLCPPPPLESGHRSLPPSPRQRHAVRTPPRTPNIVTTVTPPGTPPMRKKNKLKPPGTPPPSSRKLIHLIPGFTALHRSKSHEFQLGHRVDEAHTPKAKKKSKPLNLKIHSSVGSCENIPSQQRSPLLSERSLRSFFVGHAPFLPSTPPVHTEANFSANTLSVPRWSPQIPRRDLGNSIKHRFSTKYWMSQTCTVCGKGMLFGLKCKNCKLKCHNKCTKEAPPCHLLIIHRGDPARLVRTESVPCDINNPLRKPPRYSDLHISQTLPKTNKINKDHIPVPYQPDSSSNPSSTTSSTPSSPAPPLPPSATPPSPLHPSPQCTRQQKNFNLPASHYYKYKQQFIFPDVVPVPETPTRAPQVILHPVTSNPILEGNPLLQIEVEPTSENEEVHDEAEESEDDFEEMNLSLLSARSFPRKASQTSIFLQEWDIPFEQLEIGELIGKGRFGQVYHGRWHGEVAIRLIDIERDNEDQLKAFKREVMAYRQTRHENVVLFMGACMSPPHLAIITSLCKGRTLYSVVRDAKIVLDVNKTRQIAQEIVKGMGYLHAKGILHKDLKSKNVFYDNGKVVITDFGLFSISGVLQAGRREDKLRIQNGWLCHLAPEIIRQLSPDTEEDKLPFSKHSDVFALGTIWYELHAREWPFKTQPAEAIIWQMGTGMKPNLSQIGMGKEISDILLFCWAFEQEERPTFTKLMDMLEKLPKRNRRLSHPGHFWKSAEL

[11] = target: Mitogen-activated protein kinase kinase kinase kinase 4 (Homo sapiens, UniProt O95819); assay: Inhibition of ZC1/HGK (unknown origin) Lys1 labeling site by KiNativ Profiling analysis
[12] = target: Serine/threonine-protein kinase mTOR (Homo sapiens) (UniProt P42345); assay: Inhibition of FRAP ATP labeling site in human A-375 cells at 0.5 uM by KiNativ Profiling analysis relative to control; assay type: cell-based
Method in brief: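 Live A375 melanoma cells were treated with compound at 0.5 or 5 μM, then lysed. Lysates were labeled with a lysine-reactive ATP or ADP-biotin probe. The read-out was protection of each kinase probe-labeling site from labeling, relative to control.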

[13] = target: Serine/threonine-protein kinase WNK3 (Homo sapiens) (UniProt Q9BYP7); assay: Inhibition of Wnk3 Lys2 labeling site in human A-375 cells at 0.05 uM by KiNativ Profiling analysis relative to control; assay type: cell-based

Sequence of Phosphatidylinositol 4-kinase beta (Homo sapiens) (Q9UBF8 2-816 limits assumed): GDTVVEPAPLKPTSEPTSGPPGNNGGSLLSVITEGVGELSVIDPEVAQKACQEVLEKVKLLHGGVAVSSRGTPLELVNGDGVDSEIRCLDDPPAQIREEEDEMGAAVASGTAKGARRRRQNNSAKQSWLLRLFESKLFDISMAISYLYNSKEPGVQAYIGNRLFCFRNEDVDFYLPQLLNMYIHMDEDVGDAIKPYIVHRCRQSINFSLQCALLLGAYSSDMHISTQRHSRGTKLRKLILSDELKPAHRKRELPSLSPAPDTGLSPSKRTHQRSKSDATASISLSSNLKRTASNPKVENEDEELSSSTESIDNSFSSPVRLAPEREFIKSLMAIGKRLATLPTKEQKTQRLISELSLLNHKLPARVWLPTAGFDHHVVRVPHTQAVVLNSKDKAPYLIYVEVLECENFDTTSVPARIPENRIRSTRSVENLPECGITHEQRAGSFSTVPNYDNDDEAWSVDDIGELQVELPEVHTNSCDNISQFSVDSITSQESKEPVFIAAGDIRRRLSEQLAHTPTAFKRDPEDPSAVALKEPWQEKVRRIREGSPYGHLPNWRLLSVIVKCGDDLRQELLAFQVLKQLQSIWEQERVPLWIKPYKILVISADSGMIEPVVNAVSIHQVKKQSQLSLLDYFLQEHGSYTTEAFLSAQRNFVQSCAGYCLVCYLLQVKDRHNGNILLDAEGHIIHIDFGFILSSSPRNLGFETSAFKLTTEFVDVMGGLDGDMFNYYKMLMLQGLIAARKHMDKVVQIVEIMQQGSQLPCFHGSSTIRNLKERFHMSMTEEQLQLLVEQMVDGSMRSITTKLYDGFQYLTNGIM

SMILES | inhibition [1] [%] | inhibition [2] [%] | inhibition [3] [%] | inhibition [4] [%] | inhibition [5] [%] | inhibition [6] [%] | inhibition [7] [%] | inhibition [8] [%] | inhibition [9] [%] | inhibition [10] [%] | IC50 [11] [µM] | inhibition [12] [%] | inhibition [13] [%]
CCN1CCN(Cc2ccc(NC(=O)c3ccc(C)c(Oc4ccnc5[nH]ccc45)c3)cc2C(F)(F)F)CC1 | 6.9 | 98.1 | 36.5 | 9 | 14.4 | -3 | 73.3 | 16.1 | 9.2 | 8.5 | 3.25 | -3 | -3.5
CCN1CCN(Cc2ccc(NC(=O)c3ccc(C)c(/C=C/c4cnc5[nH]ccc5c4OC)c3)cc2C(F)(F)F)CC1 | -4.3 | 77.9 | 72.6 | 15.8 | -4.5 | 7.3 | 24.3 | 13.8 | 9.6 | 16.8 | 9.75 | 0.8 | 7.1
